Measurements of several laboratories.
Target: Phosphatidylinositol 3-kinase catalytic subunit type 3 (PIK3C3, Homo sapiens, UniProt Q8NEB9)

SMILES	effect on	technique	concentration	remaining binding [%]
Nc1c(C(=O)NCc2ccc(C(=O)NCCCC3CCCCC3)cc2)cnn1-c1ccccc1	cell-free assay	competition with immobilised ligand	0.1 µM	99
COc1cnc(Nc2cccc(S(N)(=O)=O)c2)nc1N1CCN(c2ccccc2)C(=O)C1	binding	competition with immobilised ligand	1 µM	64
C[C@H]1CCN(c2nccc(-c3cnn4ncccc34)n2)C1	binding	–	1 µM	86
FC(F)(F)Oc1cccc(-c2cnc3ccc(-c4ccncc4)nn23)c1	cell-free assay	competition with immobilised ligand	5 µM	34
O=C(O)c1cc(-c2ccc(C3CCNCC3)cc2)c2ccc(-c3ccc(C(F)(F)F)cc3)cc2c1	cell-free assay	competition with immobilised ligand	1 µM	100
Nc1ncc2c(n1)-c1c([nH]c3ccc(C#CC4CC4)cc13)CCCC2	binding	competition with immobilised ligand	1 µM	93
CC1CCCN1c1nccc(-c2cnn3ncccc23)n1 (centres unmarked)	binding	–	1 µM	100
O=C(c1ccc(Nc2nccc(-c3cc4ccccc4s3)n2)cc1)N1CCC(N2CCCC2)CC1	binding	competition with immobilised ligand	1 µM	4.9
O=S(=O)(NC1CCC(c2cc(F)ccc2F)(S(=O)(=O)c2ccc(Cl)cc2)CC1)C(F)(F)F (centres unmarked)	cell-free assay	competition with immobilised ligand	1 µM	100
O=C(Nc1c[nH]nc1C(=O)NC1CCNCC1)c1cc(F)cc(F)c1	binding	competition with immobilised ligand	1 µM	90
N[C@@H]1CCN(c2nccc(-c3cnn4ncccc34)n2)C1	binding	–	1 µM	83
c1ccc(N2CCN(Cc3nc4ccccc4[nH]3)CC2)nc1	cell-free assay	competition with immobilised ligand	1 µM	100
O=C(c1ccc(Nc2ncc(Cl)c(-c3ccc(Cl)s3)n2)cc1)N1CCC(N2CCCC2)CC1	binding	competition with immobilised ligand	1 µM	54
CN(C)CC#Cc1ccc(OCCCc2sc(N3CCc4cccc(C(=O)Nc5nc6ccccc6s5)c4C3)nc2C(=O)O)c(F)c1	cell-free assay	competition with immobilised ligand	1 µM	100
COc1ccnn2ncc(-c3ccnc(N(C)C)n3)c12	binding	–	1 µM	96
CNC(=O)[C@@H]1CC[C@@H](n2c(-c3ccc4cnccc4c3)nc3ccc(C(=O)NCc4cccc(C(N)=O)c4)cc32)C1	binding	competition with immobilised ligand	1 µM	7.2
c1cnn2ncc(-c3ccnc(N4CCC45COC5)n3)c2c1	binding	–	1 µM	48
Cc1cc(-n2nc(Cc3cc(F)cc(C(F)(F)F)c3)nc2C)ccc1C(N)=O	cell-free assay	competition with immobilised ligand	1 µM	100
CN(c1nccc(-c2cnn3ncccc23)n1)C1CC1	binding	–	1 µM	100
O=C(NCCCN1CCOCC1)c1ccc(Nc2nccc(-c3cc4ccccc4s3)n2)cc1	binding	competition with immobilised ligand	1 µM	0.6
